Bioassay records from PubChem.
Rev-RRE block: HIV Rev-RRE protein-RNA interaction inhibition | Rev peptide-RRE RNA binding, FRET | P05866 | 97,000 tested, 0.79% active | inhibition, % at 8 µM;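 active = inhibition above the screen-wide mean plus 3 SD, cut at about 35% in these data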
Target sequence (P05866 whole entry, looked up): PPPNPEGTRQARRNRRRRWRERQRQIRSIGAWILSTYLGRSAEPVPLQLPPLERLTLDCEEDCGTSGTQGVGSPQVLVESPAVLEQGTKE
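System: Cy5-labelled duplex RRE RNA binding fluorescein-labelled HIV Rev peptide; Signal: fluorescein-to-Cy5 FRET, 480 nm excitation; Also added: labelled Rev peptide; Compound: one concentration, 8 µM nominal; Buffer or medium: HEPES pH 7.5 salt buffer with EDTA; Read-out: % inhibition of FRET ratio versus controls; Schedule: 5 min preincubation and 15 min binding, 25 °C.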
CYP2C19 activ: activators of human cytochrome P450 2C19. P33261. recombinant CYP2C19, luciferin-H EGE luminescence; hits give high values; 0 = fully inhibited enzyme, 1 = untreated enzyme. activation factor at 5 µM. 96,000 tested, under 10 active. AID 1025;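 active = activation factor of at least 2 at 5 µM in the primary screen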
CYP2C9 inh: inhibitors of human CYP2C9; P11712; CYP2C9 Supersomes, luciferin-H conversion, luminescence; inhibition, % at 5 µM; 96,000 tested, 20% active; AID 777;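 active = blocking of liver enzyme CYP2C9 beyond about 50% at 5 µM, limit read from the data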
Target sequence (P11712 whole entry, looked up): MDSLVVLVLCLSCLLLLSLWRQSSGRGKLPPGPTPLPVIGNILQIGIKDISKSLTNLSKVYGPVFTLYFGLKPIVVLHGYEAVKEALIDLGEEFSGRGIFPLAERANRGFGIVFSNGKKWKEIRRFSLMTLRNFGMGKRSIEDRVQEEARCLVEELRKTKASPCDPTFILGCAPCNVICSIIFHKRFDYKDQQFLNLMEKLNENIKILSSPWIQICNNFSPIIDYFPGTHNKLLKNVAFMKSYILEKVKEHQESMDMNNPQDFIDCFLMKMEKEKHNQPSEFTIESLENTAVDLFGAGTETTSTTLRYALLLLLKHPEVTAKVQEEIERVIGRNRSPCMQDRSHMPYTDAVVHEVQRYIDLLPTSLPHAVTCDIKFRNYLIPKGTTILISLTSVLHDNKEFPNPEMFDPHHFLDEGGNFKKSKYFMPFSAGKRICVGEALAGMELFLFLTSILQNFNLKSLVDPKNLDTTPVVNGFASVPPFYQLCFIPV
CYP2C19 inhib: blocks human cytochrome P450 2C19; P33261; inhibition, % at 5 µM; 96,000 tested, 21% active; CYP2C19 Supersomes, luciferin-H EGE luminescence, 30 min;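 active = CYP2C19 inhibition above a set limit at 5 µM in the primary screen, cut at about 50% in these data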
CYP2C9 activ: activators of human CYP2C9. 96,000 tested, 1.4% active. recombinant CYP2C9, luciferin-H conversion, luminescence; hits give high values; factor 1 = untreated enzyme, 0 = blocked. activation factor at 5 µM;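 active = activation factor of 2 or more for CYP2C9 at a 5 µM dose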
Cav32 inh: inhibitors of human Cav3.2 T-type calcium channel; B-score at 10 µM; O95180; 100,000 tested, 4% active; Cav3.2-expressing cells, Fluo-4 calcium fluorescence FDSS; hits give low values;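 active = single-dose well whose peak fluorescence ratio is a statistical outlier from its plate by either plate-standardised score or position-corrected B-score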
Numbers stand for hits; i = inactive; nt = no result shown. Only some compounds are listed: those with a hit (about 27% of all), similar ones and a draw of the others.

SMILES	Rev-RRE block	CYP2C19 activ	CYP2C9 inh	CYP2C19 inhib	CYP2C9 activ	Cav32 inh
CCOC(=O)c1nnn(-c2nc(OC)nc(N3CCCCC3)n2)c1-c1ccccc1	i	i	55.5	80.2	i	-6.1
N#CC1=C(SCc2ccccc2)NC2=C(C(=O)CCC2)C1c1ccc2c(c1)OCO2 (configuration not stated)	i	i	i	i	i	i
Cc1ccc(Oc2ccccc2/C=C/C(=O)O)cc1	i	i	i	i	i	i
CCCn1nnc(NC(=O)Cc2ccccc2)n1	i	i	i	i	i	i
CC(=N/O)/C(=N\O)c1ccc(C)o1	i	i	i	i	i	i
CN(C)S(=O)(=O)N(Cc1ccc(Br)cc1)c1ccccc1	i	i	i	86	i	i
COc1cc(/C=c2\sc3nc(-c4ccncc4)nn3c2=O)ccc1OC(C)=O	i	i	76	60	i	nt
CCCCC(=O)NN(C)c1nc(-c2ccccc2)nnc1C(F)(F)F	i	i	i	78	i	i
O=C(CSC1CC(=O)N(CC(c2ccccc2)c2ccccc2)C1=O)Nc1ccc(Cl)cc1 (configuration not stated)	i	i	85	53	i	-7.4
Cc1ccc(-n2c(C)cc(/C=N/NC(=O)c3ccncc3)c2C)c(C)c1	i	i	i	i	i	i
CCOc1ccc(NC(=O)CN(C)CC(=O)NC2CCCc3ccccc32)cc1OCC (configuration not stated)	i	i	86	i	i	i
COC(=O)c1ccc(Oc2nc(C(N)=O)cc(-c3ccccc3)n2)cc1	i	i	i	i	i	i
COc1cc(OC)cc(OCC(O)Cn2ccnc2)c1 (configuration not stated)	nt	i	91	98	i	i
COc1ccc(OC)c(NC(=O)CCNS(=O)(=O)c2cccs2)c1	i	nt	nt	nt	nt	i
COc1cccc(CN2C(=O)N(C(C)C)C(N(O)C(=O)NC(C)C)C2(C)C)c1OC (configuration not stated)	i	i	i	i	i	nt
CCOC(=O)c1cc(CC)sc1N	i	i	i	i	i	i
Cc1cccc(C)c1NC(=O)c1c(-c2ccccc2)noc1C	i	i	i	i	i	i
COc1ccc(NC(=O)C2CCCN(S(=O)(=O)c3cccc4cccnc34)C2)c(OC)c1 (configuration not stated)	i	i	i	i	i	i
CCn1c(CSCc2ccc(C)cc2)nnc1SCC(=O)N1CCN(c2ccccc2)CC1	i	i	78	i	i	-5.6
O=C1CNC(=O)/C1=C\N1CCN(C(c2ccccc2)c2ccccc2)CC1	i	i	i	i	i	i
COc1cc(C)nc(N(C)S(=O)(=O)c2ccccc2Cl)n1	i	i	i	73.4	i	i
Cn1c(SCC(N)=O)nnc1C1CCN(S(=O)(=O)c2ccccc2C(F)(F)F)CC1	i	i	i	i	2	i
Cc1nn2c3ccccc3nc2n(Cc2ccccc2)c1=O	i	nt	nt	nt	nt	nt
Cc1nc(-c2cccc(NS(=O)(=O)c3ccc4ccccc4c3)c2)cs1	i	i	i	i	i	i
Cn1c(=O)c2c(nc(N3CCCCCC3)n2CCSc2nc3ccccc3o2)n(C)c1=O	i	i	i	i	i	i
SMILES	Rev-RRE block	CYP2C19 activ	CYP2C9 inh	CYP2C19 inhib	CYP2C9 activ	Cav32 inh
COC(=O)c1cc2ccsc2n1CC(=O)N(C)c1ccccc1	i	i	i	56	i	i
C[C@@H](C(=O)N1CCN(C(=O)OC(C)(C)C)CC1)n1cc(CCCN=C(NC(=O)OC(C)(C)C)NC(=O)OC(C)(C)C)nn1	nt	nt	nt	nt	nt	i
Cc1ccc(-n2nc(C(=O)N3CCOCC3)cc2-c2ccc(Cl)cc2)cc1	i	i	71	i	i	i
CC(C)c1nnc(SCC(=O)Nc2ccc3c(c2)OCO3)n1C	i	nt	nt	nt	nt	i
CCOC(=O)c1c(C2COc3ccccc3O2)csc1N (configuration not stated)	i	i	80	91	i	i
CCn1c2ccccc2c2cc(NC(=O)Cc3ccc(S(=O)(=O)N4CCOCC4)s3)ccc21	i	i	i	i	i	i
O=C(CSc1nnc(CNc2ccc(F)cc2)o1)N1CCN(C(=O)c2ccco2)CC1	i	i	i	i	i	i
COc1ccc(Br)cc1/C=C/C(=O)Nc1c(C)cccc1C	i	i	i	i	2.1	i
COc1cccc(-c2ccc(-c3noc(-c4ccccc4F)n3)c(OC)n2)c1	i	i	61	i	i	i
CCOC(=O)c1c(C#N)cnn1-c1ccc(C)cc1	i	i	i	i	i	i
CC(C)(C)N1CC(COc2ccccc2)OC1=O (configuration not stated)	i	i	i	71	i	i
O=C1Nc2ccc(S(=O)(=O)NCc3ccco3)c3cccc1c23	i	nt	nt	nt	nt	i
O=C(COC(=O)C1=COCCO1)Nc1ccc(Oc2ccccc2)cc1	i	i	90	82	i	i
COC(=O)CSc1nnc(C2COc3ccccc3O2)n1-c1ccccc1 (configuration not stated)	i	i	i	58	i	i
O=C(Cc1cccs1)N1CCC(c2nc3c(nnn3Cc3ccc(F)cc3)c(=O)[nH]2)CC1	i	i	96	i	i	i
Cc1ccc(-c2csc(NC(=O)c3cccc(N4C(=O)CCC4=O)c3)n2)o1	i	nt	nt	nt	nt	-5.2
COc1ccc(S(=O)(=O)NC(C)C(=O)O)cc1 (configuration not stated)	i	i	i	i	i	i
CCOc1ccc(NC(=O)CSc2nc3ccccc3c(=O)n2CCNC(C)=O)cc1	i	i	i	i	i	i
CCOC(=O)c1nnn(CC(=O)N2N=C(c3cccc4ccccc34)CC2c2ccccc2)c1C(=O)OCC (configuration not stated)	i	nt	nt	nt	nt	-5.5
CCn1c(C)cc(/C=C2\NC(=O)N(Cc3ccc(Cl)cc3)C2=O)c1C	i	i	i	i	i	i
COC(=O)c1cc2n(n1)CCN(Cc1ccc(F)cc1)C2=O	i	i	i	i	i	i
COC(=O)c1ccccc1NC(=O)CN1CCC(C(=O)c2ccc3c(c2)OCCO3)CC1	i	i	78	81	i	i
CCn1c(CN2CCN(c3ccc(Cl)cc3)CC2)nc2ccccc21	i	nt	nt	nt	nt	-6.7
CCOc1ncccc1C(=O)N(C)CC1COc2ccccc2O1 (configuration not stated)	i	i	62.7	85.1	i	i
COc1ccc(/C=N/c2nc3ccccc3n2C)cc1OC	i	i	i	i	i	i
SMILES	Rev-RRE block	CYP2C19 activ	CYP2C9 inh	CYP2C19 inhib	CYP2C9 activ	Cav32 inh
Cc1cc(C)cc(OC(=O)CCN2C(=O)c3ccccc3C2=O)c1	i	nt	nt	nt	nt	i
C#CCN(C)Cc1ccccc1	nt	nt	nt	nt	nt	i
Clc1ccc(-c2nn3c(-c4cccc(Cl)c4)nnc3s2)cc1	nt	i	i	60	i	nt
CCOC(=O)CCCCCNC(=O)c1ccc(F)cc1F	nt	nt	nt	nt	nt	i
Cc1ccc(C(C)C)c(OCCCN2CC(C)OC(C)C2)c1 (configuration not stated)	i	i	i	76	i	i
Clc1ccc(-n2nnnc2-c2ccccc2)cc1Cl	nt	i	i	95	i	i
O=C(CCc1nc2ccccc2[nH]1)NCc1ccc2c(c1)OCO2	nt	nt	nt	nt	nt	i
